Data on five compounds can be found in ChEMBL document CHEMBL4014289, “Synthesis and evaluation of a ligand targeting the μ and δ opioid receptors for drug delivery to lung cancer” (Bioorg Med Chem Lett, 2017).

The target in series [1] is Mu-type opioid receptor (Homo sapiens) (UniProt P35372). Nature of the series: Binding affinity to mu opioid receptor (unknown origin) expressed in HEK cells at 25 nM by confocal microscopic method. In kind it is cell-based. In outline:
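HEK cells transfected to overexpress the μ-opioid receptor were treated with 25 nM rhodamine-labelled naltrexone-derived conjugate for 1 h. […] Cell-associated fluorescence and internalisation were imaged by confocal microscopy.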

Series [2] concerns Kidney. In words: Drug uptake in Nu/Nu mouse kidney xenografted with HEK cells expressing delta opioid receptor (unknown origin). In kind it is ADME, tissue-based. In outline:
(§1)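 Mice carrying HEK xenografts transfected with μ (HEK-mu) or δ (HEK-delta) opioid receptor. […] Mice were sacrificed at 4 h, and organs and tissues were collected and weighed. Radioactivity was counted against a standard tube and expressed as %ID/gram.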

Series [3] deals with Heart. Nature of the series: Drug uptake in Nu/Nu mouse heart xenografted with HEK cells expressing delta opioid receptor (unknown origin). In kind it is ADME, tissue-based. In outline:
as §1

Series [4] relates to Liver. Nature of the series: Drug uptake in Nu/Nu mouse liver xenografted with HEK cells expressing delta opioid receptor (unknown origin). In kind it is ADME, tissue-based. In outline: as §1
In series [5] the test system is Spleen. Nature of the series: Drug uptake in Nu/Nu mouse spleen xenografted with HEK cells expressing delta opioid receptor (unknown origin). In kind it is ADME, tissue-based. In outline:
as §1

Series [6] has as its system Intestine. Nature of the series: Drug uptake in Nu/Nu mouse intestine xenografted with HEK cells expressing delta opioid receptor (unknown origin). It is filed as ADME, tissue-based. In outline: as §1
A short description of series [7]: Drug uptake in Nu/Nu mouse skin xenografted with HEK cells expressing delta opioid receptor (unknown origin). It is filed as ADME, Zone of skin. In outline: as §1
A short description of series [8]: Drug uptake in Nu/Nu mouse tumor xenografted with HEK cells expressing delta opioid receptor (unknown origin). It is filed as ADME, Neoplasm. In outline:
as §1

A short description of series [9]: Drug uptake in Nu/Nu mouse skin xenografted with HEK cells expressing mu opioid receptor (unknown origin). In kind it is ADME, Zone of skin. In outline: as §1
Series [10] in a line: Drug uptake in Nu/Nu mouse tumor xenografted with HEK cells expressing mu opioid receptor (unknown origin). In kind it is ADME, Neoplasm. In outline: as §1
The subject of series [11] is Intestine. Nature of the series: Drug uptake in Nu/Nu mouse intestine xenografted with HEK cells expressing mu opioid receptor (unknown origin). In kind it is ADME, tissue-based. In outline: as §1
Series [12] concerns Kidney. Nature of the series: Drug uptake in Nu/Nu mouse kidney xenografted with HEK cells expressing mu opioid receptor (unknown origin). It is filed as ADME, tissue-based. In outline: as §1
A short description of series [13]: Displacement of [3H]DADLE from delta opioid receptor in guinea pig brain membrane. In kind it is cell membranes, Cavia porcellus. Background: In a radioligand displacement assay an active substance lowers the binding of a labelled ligand.
Series [14] can be described thus: Antitumor activity against human SQC cells xenografted in nude mouse model assessed as tumor growth inhibition at 0.1 mg/kg administered daily relative to control. In kind it is functional. The note with it: read-out: TGI. A general note: A xenograft is tissue or cells of one species grown in another, often human tumour cells in immunodeficient mice.
Series [15] concerns the target Delta-type opioid receptor (Homo sapiens) (UniProt P41143). In words: Binding affinity to delta opioid receptor (unknown origin) expressed in HEK cells at 10 nM by confocal microscopic method. In kind it is cell-based. In outline: (§2)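 HEK cells transfected to overexpress the δ-opioid receptor were incubated with a rhodamine-labelled naltrexone-derived conjugate for 1 h. They were given the conjugate alone or with a 100-fold higher concentration of naltrindole as competitor. Uptake and internalisation were imaged by confocal microscopy.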

The target is the same in series [16]. In words: Binding affinity to delta opioid receptor (unknown origin) expressed in HEK cells at 10 nM in presence of DOR antagonist […] after 1 hr by confocal microscopic method. It is filed as cell-based. In outline: as §2

Each structure is given as a SMILES string. pKi: −log10 of the molar value. Activity calls are given as the source filed them. The calls are words filed in the database; no cut-off is given here.

By pKi is commonly meant the Ki on a negative log10 scale, so that one unit is a factor of ten.

Delta-type opioid receptor (Homo sapiens), sequence (P41143 whole entry): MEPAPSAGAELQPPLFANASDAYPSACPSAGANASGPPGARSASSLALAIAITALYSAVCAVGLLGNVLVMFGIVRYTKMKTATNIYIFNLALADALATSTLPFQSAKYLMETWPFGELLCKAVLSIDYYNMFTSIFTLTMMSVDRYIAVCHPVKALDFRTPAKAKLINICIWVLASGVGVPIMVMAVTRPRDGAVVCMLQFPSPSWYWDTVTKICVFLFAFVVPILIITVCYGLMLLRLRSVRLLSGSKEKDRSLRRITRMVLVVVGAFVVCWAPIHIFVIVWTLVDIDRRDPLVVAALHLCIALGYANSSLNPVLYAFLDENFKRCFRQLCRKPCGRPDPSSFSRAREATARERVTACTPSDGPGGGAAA
Mu-type opioid receptor (Homo sapiens), sequence (P35372 whole entry): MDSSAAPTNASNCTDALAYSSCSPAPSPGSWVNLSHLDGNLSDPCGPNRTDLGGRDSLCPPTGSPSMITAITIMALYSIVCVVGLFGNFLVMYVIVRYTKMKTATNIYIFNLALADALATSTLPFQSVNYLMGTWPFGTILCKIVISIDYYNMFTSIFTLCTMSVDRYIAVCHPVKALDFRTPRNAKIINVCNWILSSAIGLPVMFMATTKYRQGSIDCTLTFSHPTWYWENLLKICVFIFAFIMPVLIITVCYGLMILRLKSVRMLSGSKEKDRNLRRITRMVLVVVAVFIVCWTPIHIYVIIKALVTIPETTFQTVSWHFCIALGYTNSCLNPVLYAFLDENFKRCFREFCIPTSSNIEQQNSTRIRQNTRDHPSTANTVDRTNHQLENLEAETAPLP

With `CCN(CC)c1ccc2c(-c3ccc(NC(=S)NCC(=O)NCC(=O)N[C@@H]4CC[C@@]5(O)[C@H]6Cc7ccc(O)c8c7[C@@]5(CCN6CC5CC5)[C@H]4O8)cc3C(=O)O)c3ccc(=[N+](CC)CC)cc-3oc2c1`, the outcome in [1] was Active.

`NC(CNC(=O)CCOCCOCCOCCOCCNC(=O)CCC(=O)NCCCCCn1cc(-c2ccc(C(=O)N[C@@H]3CC[C@@]4(O)[C@H]5Cc6ccc(O)c7c6[C@@]4(CCN5CC4CC4)[C@H]3O7)cn2)nn1)C(=O)NCC(N)C(=O)NC(CC(=O)O)C(=O)NC(CS)C(=O)O` (stereo partly specified): the Drug uptake entry in series [2], in [3], in series [4], in series [5], in series [6] and in series [7] was “Active” each time. Besides, the Drug uptake result in series [8] is recorded as “Active”.

As to `NC(CNC(=O)CCOCCOCCOCCOCCNC(=O)CCC(=O)NCC(=O)NCC(=O)N[C@@H]1CC[C@@]2(O)[C@H]3Cc4ccc(O)c5c4[C@@]2(CCN3CC2CC2)[C@H]1O5)C(=O)NC(CC(=O)O)C(=O)NC(CS)C(=O)O` (stereo partly specified), the Drug uptake entry in series [9], in series [10], in series [11] and in series [12] was “Active” each time.

Compound `O=C1CC[C@@]2(O)[C@H]3Cc4ccc(O)c5c4[C@@]2(CCN3CC2CC2)[C@H]1O5` [NALTREXONE] gave a pKi in series [13] of 7.98. Moreover, in series [14], the inhibition in vivo at 0.1 mg/kg was found to be 84%.

Take `CCN(CC)c1ccc2c(-c3ccc(NC(=S)NCCCCCn4cc(-c5ccc(C(=O)N[C@@H]6CC[C@@]7(O)[C@H]8Cc9ccc(O)c%10c9[C@@]7(CCN8CC7CC7)[C@H]6O%10)cn5)nn4)cc3C(=O)O)c3ccc(=[N+](CC)CC)cc-3oc2c1`: the outcome in series [15] and in [16] was Active.
